Converted amounts (≈) assume the structure as drawn.
Key:
[1] = AUC (0 to t) in Swiss mouse at 10 mg/kg, po by ESI-LC/MS/MS method; assay type: ADME, organism-based; design: dose 10 mg/kg, route oral; details: plasma
Method in brief: (§1)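 Oral dose of 10 mg/kg, given as a 1 mg/ml suspension in 0.5% CMC with Tween 80 to weighed Swiss mice (n = 4). Blood was drawn at 0.08–24 h, and plasma was kept on ice, centrifuged at 4 °C and stored at −80 °C. Levels were measured by ESI-LC/MS/MS. Parameters came from non-compartmental analysis: Cmax and Tmax read from the profile, AUC0–t by linear trapezoidal rule, AUCinf extrapolated, and T1/2 = 0.693/λz.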

Mus musculus = assay: Antihyperlipidemic activity in Swiss mouse assessed as reduction in plasma triglyceride level at 3 mg/kg, po after 1 to 4 hrs by acute fat tolerance test relative to control; assay type: functional; design: scale not given: the % may be the effect or the level left
Method in brief: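 Fasted Swiss mice (4–5 weeks, 25–30 g) were given 3 mg/kg by oral gavage as a suspension in 0.5% CMC with Tween 80, or vehicle (0.5% CMC). An olive oil bolus (10 ml/kg) followed 1 h later. Plasma was taken at 1, 2, 3 and 4 h and triglycerides were measured with a kit. The triglyceride AUC0–4 h was expressed as percent reduction, with the vehicle group taken as 100%.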

[2] = AUC (infinity) in Swiss mouse at 10 mg/kg, po by ESI-LC/MS/MS method; assay type: ADME, organism-based; design: time infinity, dose 10 mg/kg, route oral; details: plasma; method in brief: as §1
[3] = Tmax in Swiss mouse at 10 mg/kg, po by ESI-LC/MS/MS method; assay type: ADME, organism-based; design: dose 10 mg/kg, route oral; details: in vivo; method in brief: as §1
[4] = Half life in Swiss mouse at 10 mg/kg, po by ESI-LC/MS/MS method; assay type: ADME, organism-based; design: dose 10 mg/kg, route oral; details: in vivo; method in brief: as §1
[5] = Cmax in Swiss mouse at 10 mg/kg, po by ESI-LC/MS/MS method; assay type: ADME, organism-based; design: dose 10 mg/kg, route oral; details: in vivo; method in brief: as §1
[6] = Solubility of the compound at pH 7.4; assay type: physicochemical; details: buffer

SMILES | AUC(0-t) [1] [ng·h/mL] | Activity (Mus musculus) [%] | AUC(0-inf) [2] [ng·h/mL] | Tmax [3] [min] | half-life [4] [min] | Cmax [5] [µM] | solubility [6] [µg/mL]
CC(C)[C@H](NC(=O)c1ncc(-c2ccc(NC(=O)c3ccc(C(C)(C)C)cc3)cc2)s1)C(=O)O | 7060 | 87 | 7070 | 10.2 | 49.8 | 11.3 | –
CC(C)[C@H](NC(=O)c1ccc(-c2ccc(Nc3nc4ccc(F)cc4s3)cc2)cc1)C(=O)O | 5340 | 90 | 5350 | 15 | 37.2 | 5.3 | 10 (≈ 21.6 µM)
CC(C)[C@H](NC(=O)c1ncc(-c2ccc(NC(=O)Nc3ccccc3Cl)cc2)s1)C(=O)O | 623 | 82 | 672 | 9.6 | 29.4 | 1.9 | –
